Laboratory results as given in ChEMBL document CHEMBL5058577, “EUbOPEN Chemogenomics Library 2 (Multiplex)” (2022).

System: U2OS
Assay: Multiplex assay against U2OS
Type: toxicity, cell-based
Conditions: human
Outline: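 At seeding, live cells were stained with Hoechst33342, BioTracker Green Microtubule Cytoskeleton Dye, MitoTracker Red and Annexin V Alexa Fluor 680. After compound addition they were imaged on a CQ1 microscope at 37°C and 5% CO2, and CellPathfinder machine-learning gating sorted them into Hoechst high-intensity objects or normal cells, with normal cells further split into healthy, pyknosed or fragmented nuclei and pyknosed cells into mitotic or apoptotic. Tubulin, mitochondrial-mass and membrane-permeability phenotypes are given as per cents of cells with healthy nuclei.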

[1] = 12 h, 1 µM, compound concentration 1 uM, replicate 1
[2] = 12 h, 1 µM, compound concentration 1 uM, replicate 2
[3] = 12 h, 10 µM, compound concentration 10 uM, replicate 1
[4] = 12 h, 10 µM, compound concentration 10 uM, replicate 2
[5] = 24 h, 1 µM, compound concentration 1 uM, replicate 1
[6] = 24 h, 1 µM, compound concentration 1 uM, replicate 2
[7] = 24 h, 10 µM, compound concentration 10 uM, replicate 1
[8] = 24 h, 10 µM, compound concentration 10 uM, replicate 2
[9] = 48 h, 1 µM, compound concentration 1 uM, replicate 1
[10] = 48 h, 1 µM, compound concentration 1 uM, replicate 2
[11] = 48 h, 10 µM, compound concentration 10 uM, replicate 1
[12] = 48 h, 10 µM, compound concentration 10 uM, replicate 2

For Cc1cc(O)c(-c2ccc([C@@H](C)CN(C)C)cc2)c2c1[nH]c(=O)c1sccc12, the “Population Apoptotic (%)” value [1] was 80%, the “Population Fragmented Nuclei (%)” value [1] was 38% and the “Population Healthy Nuclei (%)” value [1] was 48%. The “Population Hoechst High Intensity Objects (%)” value [1] was 4%, the “Population Membrane Permeable-Phenotype (%)” value [1] was 21% and the “Population Mitochondria Different-Phenotype (%)” value [1] was 17%. For the same molecule, the “Population Mitotic Cells (%)” value [1] was 19%, the “Population Normal (%)” value [1] was 95% and the “Population Pyknosed Nuclei (%)” value [1] was 12%. The “Population Tubulin-Different-Phenotype (%)” value [1] was 12%, the “Total Cell Count” value [1] was 252 and the “Population Apoptotic (%)” value [2] was 70%. The “Population Fragmented Nuclei (%)” value [2] was 25%, the “Population Healthy Nuclei (%)” value [2] was 63% and the “Population Hoechst High Intensity Objects (%)” value [2] was 2%. The “Population Membrane Permeable-Phenotype (%)” value [2] was 9%, the “Population Mitochondria Different-Phenotype (%)” value [2] was 14% and the “Population Mitotic Cells (%)” value [2] was 30%. For the same molecule, the “Population Normal (%)” value [2] was 97%, the “Population Pyknosed Nuclei (%)” value [2] was 11% and the “Population Tubulin-Different-Phenotype (%)” value [2] was 14%. The “Total Cell Count” value [2] was 89, the “Population Apoptotic (%)” value [3] was 64% and the “Population Fragmented Nuclei (%)” value [3] was 28%. The “Population Healthy Nuclei (%)” value [3] was 50%, the “Population Hoechst High Intensity Objects (%)” value [3] was 4% and the “Population Membrane Permeable-Phenotype (%)” value [3] was 54%. The “Population Mitochondria Different-Phenotype (%)” value [3] was 62%, the “Population Mitotic Cells (%)” value [3] was 35% and the “Population Normal (%)” value [3] was 95%. For the same molecule, the “Population Pyknosed Nuclei (%)” value [3] was 21%, the “Population Tubulin-Different-Phenotype (%)” value [3] was 72% and the “Total Cell Count” value [3] was 222. For the same molecule, the “Population Apoptotic (%)” value [4] was 69%, the “Population Fragmented Nuclei (%)” value [4] was 20% and the “Population Healthy Nuclei (%)” value [4] was 56%. For the same molecule, the “Population Hoechst High Intensity Objects (%)” value [4] was 8%, the “Population Membrane Permeable-Phenotype (%)” value [4] was 22% and the “Population Mitochondria Different-Phenotype (%)” value [4] was 61%. The “Population Mitotic Cells (%)” value [4] was 30%, the “Population Normal (%)” value [4] was 91% and the “Population Pyknosed Nuclei (%)” value [4] was 22%. For the same molecule, the “Population Tubulin-Different-Phenotype (%)” value [4] was 45%, the “Total Cell Count” value [4] was 110 and the “Population Apoptotic (%)” value [5] was 92%. For the same molecule, the “Population Fragmented Nuclei (%)” value [5] was 43%, the “Population Healthy Nuclei (%)” value [5] was 34% and the “Population Hoechst High Intensity Objects (%)” value [5] was 8%. The “Population Membrane Permeable-Phenotype (%)” value [5] was 20%, the “Population Mitochondria Different-Phenotype (%)” value [5] was 25% and the “Population Mitotic Cells (%)” value [5] was 7%. The “Population Normal (%)” value [5] was 91%, the “Population Pyknosed Nuclei (%)” value [5] was 21% and the “Population Tubulin-Different-Phenotype (%)” value [5] was 19%. For the same molecule, the “Total Cell Count” value [5] was 256, the “Population Apoptotic (%)” value [6] was 100% and the “Population Fragmented Nuclei (%)” value [6] was 41%. The “Population Healthy Nuclei (%)” value [6] was 41%, the “Population Hoechst High Intensity Objects (%)” value [6] was 6% and the “Population Membrane Permeable-Phenotype (%)” value [6] was 15%. The “Population Mitochondria Different-Phenotype (%)” value [6] was 21%, the “Population Mitotic Cells (%)” value [6] was 0% and the “Population Normal (%)” value [6] was 93%. For the same molecule, the “Population Pyknosed Nuclei (%)” value [6] was 17%, the “Population Tubulin-Different-Phenotype (%)” value [6] was 12% and the “Total Cell Count” value [6] was 83. The “Population Apoptotic (%)” value [7] was 81%, the “Population Fragmented Nuclei (%)” value [7] was 36% and the “Population Healthy Nuclei (%)” value [7] was 35%. For the same molecule, the “Population Hoechst High Intensity Objects (%)” value [7] was 9%, the “Population Membrane Permeable-Phenotype (%)” value [7] was 16% and the “Population Mitochondria Different-Phenotype (%)” value [7] was 70%. The “Population Mitotic Cells (%)” value [7] was 18%, the “Population Normal (%)” value [7] was 90% and the “Population Pyknosed Nuclei (%)” value [7] was 27%. For the same molecule, the “Population Tubulin-Different-Phenotype (%)” value [7] was 47%, the “Total Cell Count” value [7] was 210 and the “Population Apoptotic (%)” value [8] was 82%. For the same molecule, the “Population Fragmented Nuclei (%)” value [8] was 40%, the “Population Healthy Nuclei (%)” value [8] was 31% and the “Population Hoechst High Intensity Objects (%)” value [8] was 12%. The “Population Membrane Permeable-Phenotype (%)” value [8] was 25%, the “Population Mitochondria Different-Phenotype (%)” value [8] was 62% and the “Population Mitotic Cells (%)” value [8] was 17%. For the same molecule, the “Population Normal (%)” value [8] was 87%, the “Population Pyknosed Nuclei (%)” value [8] was 28% and the “Population Tubulin-Different-Phenotype (%)” value [8] was 34%. For the same molecule, the “Total Cell Count” value [8] was 118, the “Population Apoptotic (%)” value [9] was 96% and the “Population Fragmented Nuclei (%)” value [9] was 53%. The “Population Healthy Nuclei (%)” value [9] was 18%, the “Population Hoechst High Intensity Objects (%)” value [9] was 17% and the “Population Membrane Permeable-Phenotype (%)” value [9] was 23%. The “Population Mitochondria Different-Phenotype (%)” value [9] was 25%, the “Population Mitotic Cells (%)” value [9] was 3% and the “Population Normal (%)” value [9] was 82%. The “Population Pyknosed Nuclei (%)” value [9] was 27%, the “Population Tubulin-Different-Phenotype (%)” value [9] was 25% and the “Total Cell Count” value [9] was 250. The “Population Apoptotic (%)” value [10] was 100%, the “Population Fragmented Nuclei (%)” value [10] was 64% and the “Population Healthy Nuclei (%)” value [10] was 19%. The “Population Hoechst High Intensity Objects (%)” value [10] was 15%, the “Population Membrane Permeable-Phenotype (%)” value [10] was 35% and the “Population Mitochondria Different-Phenotype (%)” value [10] was 35%. For the same molecule, the “Population Mitotic Cells (%)” value [10] was 0%, the “Population Normal (%)” value [10] was 84% and the “Population Pyknosed Nuclei (%)” value [10] was 15%. The “Total Cell Count” value [10] was 120, the “Population Apoptotic (%)” value [11] was 96% and the “Population Fragmented Nuclei (%)” value [11] was 50%. For the same molecule, the “Population Healthy Nuclei (%)” value [11] was 17%, the “Population Hoechst High Intensity Objects (%)” value [11] was 20% and the “Population Membrane Permeable-Phenotype (%)” value [11] was 25%. For the same molecule, the “Population Mitochondria Different-Phenotype (%)” value [11] was 45%, the “Population Mitotic Cells (%)” value [11] was 3% and the “Population Normal (%)” value [11] was 79%. The “Population Pyknosed Nuclei (%)” value [11] was 31%, the “Population Tubulin-Different-Phenotype (%)” value [11] was 32% and the “Total Cell Count” value [11] was 220. The “Population Apoptotic (%)” value [12] was 100%, the “Population Fragmented Nuclei (%)” value [12] was 54% and the “Population Healthy Nuclei (%)” value [12] was 13%. The “Population Hoechst High Intensity Objects (%)” value [12] was 15%, the “Population Membrane Permeable-Phenotype (%)” value [12] was 64% and the “Population Mitochondria Different-Phenotype (%)” value [12] was 50%. The “Population Mitotic Cells (%)” value [12] was 0%, the “Population Normal (%)” value [12] was 84% and the “Population Tubulin-Different-Phenotype (%)” value [12] was 64%. The “Total Cell Count” value [12] was 120.
